Compound activity as filed in PubChem.
WT yeast gro inh – growth inhibition of WT strain, primary screen, mitochondrial fusion inhibitor project, WT and mutant strains, chemical genetic; mitochondrial fusion phenotypic screen; inhibition, % at 10 µM; hit rate 2.1% among 190,000; AID 1362, 2008; in the data active means inhibition above about 58%; tested in S. cerevisiae
ROMK primary – ROMK potassium channel modulators, primary screen, cell-based, thallium flux, MLSMR library. ATP-sensitive inward rectifier potassium channel 1 (Homo sapiens), P48048. Tet-inducible ROMK, thallium flux fluorescence; actives lie on both sides. B-score at 10 µM. hit rate 2% among 130,000;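 active means signal ratio slope over the read window, or its plate-corrected B-score, at least 3 SD from the plate mean, either direction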;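 further: B-score of the F/F0 ratio slope over 7 to 12 s after thallium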
RBBP9 inhibitor – human RBBP9 inhibitors, primary screen, biochemical, fluorescence polarization, FP-Rh probe, HTS; Serine hydrolase RBBP9 (Homo sapiens), O75884; recombinant RBBP9; inhibition, % at 7.94 µM; hit rate 0.2% among 220,000;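 active means inhibition above the campaign mean of all tested compounds plus 3 SD, cut at about 14% in these data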
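Measured by: FP readout at 525/598 nm; material: recombinant human RBBP9; also added: Serine-hydrolase probe FP-Rh, 375 nM pre-mixing; medium: Tris buffer pH 8.0, NaCl, Pluronic; replication: one well per compound; doses: one concentration, 7.94 µM nominal, 0.794% DMSO; timing: preincubation 30 min plus labeling 45 min at 25 °C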
Cl transport mod – KCC2 cotransporter modulators, thallium flux, primary screen, cell-based, HEK293 KCC2, FluoZin-2 fluorescence, MLSMR; B-score of Tl+ flux slope (higher = more flux/activation; lower = inhibition) at 10 µM; hit rate 2.2% among 190,000; KCC2 cells, thallium flux FluoZin-2 fluorescence;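 active means thallium flux slope and its plate-corrected score both differing from the plate sample mean at a set confidence after two filtering rounds, in either direction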;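 further: slope of fluorescence scaled to starting intensity during 10 to 20 s after thallium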
Target sequence (Q9H2X9 whole entry, looked up): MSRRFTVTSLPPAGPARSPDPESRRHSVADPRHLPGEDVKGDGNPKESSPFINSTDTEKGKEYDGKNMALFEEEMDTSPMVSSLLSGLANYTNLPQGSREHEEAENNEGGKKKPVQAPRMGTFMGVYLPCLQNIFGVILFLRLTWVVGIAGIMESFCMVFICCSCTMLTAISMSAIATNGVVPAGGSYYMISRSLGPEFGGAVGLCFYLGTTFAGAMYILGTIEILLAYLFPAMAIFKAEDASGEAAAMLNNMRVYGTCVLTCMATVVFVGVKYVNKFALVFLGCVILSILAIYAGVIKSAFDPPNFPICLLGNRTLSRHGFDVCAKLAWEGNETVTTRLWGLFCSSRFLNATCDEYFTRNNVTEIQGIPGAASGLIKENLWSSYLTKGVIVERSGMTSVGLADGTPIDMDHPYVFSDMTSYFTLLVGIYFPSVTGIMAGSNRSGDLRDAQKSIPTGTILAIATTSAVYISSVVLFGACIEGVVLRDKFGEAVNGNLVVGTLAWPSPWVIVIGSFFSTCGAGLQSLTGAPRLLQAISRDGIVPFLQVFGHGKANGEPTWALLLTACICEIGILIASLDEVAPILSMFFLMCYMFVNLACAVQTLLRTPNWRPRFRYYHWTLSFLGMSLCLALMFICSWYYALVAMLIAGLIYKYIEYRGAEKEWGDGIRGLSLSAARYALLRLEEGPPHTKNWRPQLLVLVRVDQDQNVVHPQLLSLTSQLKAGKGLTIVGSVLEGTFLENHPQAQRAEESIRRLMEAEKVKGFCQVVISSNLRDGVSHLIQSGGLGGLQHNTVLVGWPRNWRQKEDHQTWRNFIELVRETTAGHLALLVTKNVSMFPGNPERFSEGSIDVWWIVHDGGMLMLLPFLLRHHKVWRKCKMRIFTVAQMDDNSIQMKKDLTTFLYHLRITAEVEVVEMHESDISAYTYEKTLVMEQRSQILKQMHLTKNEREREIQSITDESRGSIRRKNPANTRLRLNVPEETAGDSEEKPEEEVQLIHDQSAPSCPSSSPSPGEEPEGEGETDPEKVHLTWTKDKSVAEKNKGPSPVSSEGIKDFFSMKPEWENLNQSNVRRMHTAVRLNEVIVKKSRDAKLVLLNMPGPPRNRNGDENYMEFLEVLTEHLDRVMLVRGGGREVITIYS
p47phox inh – p47phox/p22phox peptide binding inhibitors, primary screen, biochemical, uHTS, NADPH oxidase regulatory subunit; hit rate 0.53% among 220,000; Neutrophil cytosol factor 1 (Homo sapiens), P14598; fluorescence polarization, 2 h; inhibition, % at 24.7 µM; AID 1274, 2008;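 active means inhibition above about 30%, limit read from the data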
14-3-3 Bad inh – inhibitors of 14-3-3 zeta/Bad binding, primary screen, biochemical, TR-FRET, bovine 14-3-3 zeta. 14-3-3 protein zeta/delta (Bos taurus), P63103. TR-FRET 14-3-3zeta/Dy647-pBad peptide displacement, 1 h. inhibition, % at 21.7 µM. hit rate 0.71% among 220,000. AID 781, 2007;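 active means inhibition above about 70%, limit read from the data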
KCC2 sec1 – KCC2 modulators in sodium-free buffer, confirmation, cell-based, HEK293 KCC2, thallium flux, secondary assay; normalised thallium flux (F/F0 slope) at 10 µM; AID 1713, 2009; FluoZin2 fluorescence; hits give high values; hit rate 15% among 3,700; shares compounds with Cl transport mod;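 active means thallium flux slope above the same plate's solvent-only control mean plus 3 SD; inconclusive means the two replicate wells disagree; inactive means no significant difference from solvent-only control wells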
KCC2 bumet counter – thallium flux persisting under bumetanide in KCC2 cells, confirmation, counter-screen for KCC2 modulator project, cell-based, HEK293 KCC2, FluoZin2, secondary assay 3; HEK293-KCC2 + bumetanide/ouabain; hits give high values; normalized thallium flux at 10 µM; hit rate 49% among 3,700; shares compounds with Cl transport mod;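 active means thallium entry rate above the same plate's blocked-transporter control wells by more than 3 SD; inconclusive means the two repeat wells disagree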;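 further: raw slope of fluorescence over initial fluorescence between 10 and 20 s after thallium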
KCC2 secondary2 – KCC2 modulators without ouabain present, confirmation, cell-based, HEK293 KCC2, thallium flux, FluoZin2, secondary assay 2; shares compounds with Cl transport mod; thallium flux FluoZin2 fluorescence; actives lie on both sides; F/F0 rise rate, 10–20 s post-thallium; normalized thallium flux at 10 µM; hit rate 23% among 3,700; AID 1715, 2009;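 active means thallium flux slope more than 3 SD above or below the plate's solvent-only control mean, mostly below; inconclusive means the two repeat wells disagreed; inactive means no significant shift from solvent-only controls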
HEK293 Tl flux – thallium flux modulation in parental HEK cells, confirmation, counter-screen for KCC2 modulator project, cell-based, counterscreen 1; thallium flux rate (normalised fluorescence) at 10 µM; shares compounds with Cl transport mod; HEK293 parental cells, thallium flux FluoZin2, ouabain; baseline-ratio fluorescence slope, 10–20 s after thallium; hit rate 46% among 3,700;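 active means thallium flux rate significantly above the same plate's solvent-only control wells, beyond their mean plus 3 SD; inconclusive means the two replicate wells gave conflicting results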
KCC2 retest ouab – KCC2 inhibitors and activators, ouabain retest, confirmation, HEK-KCC2 cells. raw Tl+ flux slope (below DMSO = inhibition, above = activation) at 10 µM. hit rate 48% among 3,700. shares compounds with Cl transport mod. HEK293-KCC2, thallium flux FluoZin2 fluorescence; bidirectional: low = inhibitor, high = activator;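 active means thallium flux slope beyond 3 SD from same-plate DMSO control mean in most replicates, usually higher, sometimes lower; inconclusive means repeat tests gave conflicting results; inactive means no significant difference from controls in most replicates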;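 further: slope of initial-normalized fluorescence between seconds 10 and 20 after thallium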
HEK293 Tl flux2 – native HEK Tl+ uptake effects, second counter-screen – HEK cells, counterscreen 2, counter-screen for KCC2 modulator project, confirmation; shares compounds with Cl transport mod; thallium flux slope at 10 µM; hit rate 33% among 3,700; AID 1718, 2009; HEK293 parental, thallium flux FluoZin-2 fluorescence slope;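 active means thallium flux slope above the same plate's solvent-control mean plus 3 SD in both duplicate wells; inconclusive means duplicate wells that disagreed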;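 further: run without ouabain in cells lacking the KCC2 cotransporter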
A number is an active result; – = inactive; ? = inconclusive; · = not tested or not shown. Shown are actives, neighbours in structure and some others; about 5.8% of the full set was active somewhere.

SMILES	WT yeast gro inh	ROMK primary	RBBP9 inhibitor	Cl transport mod	p47phox inh	14-3-3 Bad inh	KCC2 sec1	KCC2 bumet counter	KCC2 secondary2	HEK293 Tl flux	KCC2 retest ouab	HEK293 Tl flux2
Cc1ccc(-c2oc3ccccc3c(=O)c2O)cc1	–	·	–	106	–	–	0.0099	0.1	0.081	0.095	0.097	0.08
Cc1ccc2nc(-c3ccccc3)c(CN3CCOCC3)n2c1	–	–	–	4.3	–	–	–	–	–	–	–	–
CCC(C)(C(=O)NC1CCCC1)N(C)C(=O)c1ccccn1 (stereo unspecified)	–	–	–	–	–	–	·	·	·	·	·	·
O=S(=O)(NCc1cccnc1)c1ccccc1	–	–	–	·	–	–	·	·	·	·	·	·
O=C(NCC1CCCN(C(=O)c2cscn2)C1)c1ccc(-c2ccccc2)cc1 (stereo unspecified)	–	–	–	-5.3	–	–	–	–	0.021	?	0.012	–
CCOC(=O)C(=O)N(Nc1ccccc1C)c1ccccc1C	–	–	–	–	–	–	·	·	·	·	·	·
Cc1ccc(C(=O)OCC(=O)Nc2cccc(S(=O)(=O)NC3=NCCCCC3)c2)c(C)c1	–	–	–	–	–	–	·	·	·	·	·	·
Cc1ccsc1/C=C1/NC(=O)N(Cc2ccc(F)cc2)C1=O	–	–	–	–	–	–	·	·	·	·	·	·
CCCOc1ccc(CN(CCC#N)C(=S)NC(=O)c2ccccc2)cc1	–	–	–	80	–	–	0.055	0.11	0.074	0.1	0.11	0.055
CCOc1ccccc1NC(=O)CSc1nccn1-c1ccccc1	–	·	–	-4.8	–	–	–	?	0.025	0.0046	0.013	0.0071
O=c1cc(N2CCCCC2)c(-c2ccccc2)nn1Cc1ccc(Cl)cc1	–	·	–	–	–	–	·	·	·	·	·	·
O=S(=O)(Nc1cccc2ncccc12)c1cccs1	59	·	–	29	–	–	0.025	0.069	0.037	0.027	0.048	0.019
COc1ccc(C(=O)NC(=S)N(C)Cc2ccccc2)cc1Br	–	–	–	11	–	–	–	0.019	–	0.022	0.044	0.016
O=S(=O)(/N=C(/Nc1ccccc1)c1ccccc1O)c1ccccc1	–	–	–	–	–	–	·	·	·	·	·	·
CC(=O)NCc1nnc2c3ccccc3c(-c3ccccc3)nn12	–	–	–	–	–	–	·	·	·	·	·	·
COC(=O)C(NC(=O)c1cccnc1Cl)C(C)C (stereo unspecified)	·	·	–	–	–	–	·	·	·	·	·	·
CC(C)n1c(NCc2nc3ccccc3n2C)nc2ccccc21	–	·	–	·	–	–	–	–	–	–	–	?
CC[N+]1(CC(O)COC2CC(C)CC(C)(C)C2)CCOCC1 (stereo unspecified)	·	·	–	–	–	–	·	·	·	·	·	·
Cc1ccc(CNC(=O)Cn2cc(C(F)(F)F)ccc2=O)cc1	–	–	–	–	–	–	·	·	·	·	·	·
S=c1[nH]nc(-c2ccc3ccccc3n2)n1Cc1ccccc1	–	–	–	9.2	–	–	0.015	0.027	–	0.029	0.031	0.016
C/C(=N\NC(=O)c1ccc(Br)cc1)C1C(=O)c2ccccc2C1=O	–	–	–	-5.38	–	–	–	–	0.0228	–	?	–
COc1ccc(NC(=S)/N=C(\N)Nc2nc(C)c3ccccc3n2)cc1	·	–	–	-3.6	–	–	–	–	0.026	–	0.017	–
Cc1cc2nc(-c3ccccc3)cc(=O)n2[nH]1	·	·	–	–	–	–	·	·	·	·	·	·
O=C(CN1CCN(c2ccccc2F)CC1)c1c[nH]c2ccccc12	–	·	–	-4.3	–	–	–	–	–	–	–	0.011
COCCN(CCOC)c1ncc(Cl)c(C(=O)c2c(C)cc3ccccn23)n1	–	–	–	–	–	–	·	·	·	·	·	·
SMILES	WT yeast gro inh	ROMK primary	RBBP9 inhibitor	Cl transport mod	p47phox inh	14-3-3 Bad inh	KCC2 sec1	KCC2 bumet counter	KCC2 secondary2	HEK293 Tl flux	KCC2 retest ouab	HEK293 Tl flux2
Cc1nc2ncc(Br)cc2[nH]1	–	–	–	–	–	–	·	·	·	·	·	·
COc1cc(NC(=O)c2cc3ccccc3cc2O)c(OC)cc1Cl	·	·	–	–	–	–	·	·	·	·	·	·
Cc1ccc(C(=O)O)cc1NC(=S)NC(=O)c1ccc(-c2ccccc2)cc1	–	·	–	–	–	–	·	·	·	·	·	·
CCS(=O)(=O)N1CCN(Cc2ccc([N+](=O)[O-])cc2)CC1	–	·	–	–	–	–	·	·	·	·	·	·
Oc1c(Cl)cc(Cl)c2cccnc12	–	–	–	88	–	–	0.019	0.12	0.047	0.098	0.096	0.032
Cc1ccc2nc3c(cc2c1)CN(Cc1ccco1)C(=NCC1CCCO1)S3 (stereo unspecified)	–	·	–	3.05	–	–	–	?	–	–	–	–
CC(=O)Nc1ccccc1OCC(=O)N(Cc1ccccc1)C(C)C	–	·	–	–	–	–	·	·	·	·	·	·
O=C(Oc1c(CN2CCOCC2)cc(Cl)c2cccnc12)c1cccs1	–	–	–	–	–	–	·	·	·	·	·	·
O=C(c1cc(COc2ccc(F)cc2Cl)on1)N1CCC(OCc2cccnc2)CC1	–	–	–	·	–	–	–	–	–	–	0.03	–
